Assay results: ChEMBL document CHEMBL1142180, “First characterization of fluoroquinolone resistance in Streptococcus suis” (2007)
Values after ≈ are worked out from the molar mass of the structure shown.

Legend:
Type in all cases: functional
[1] = test system: Streptococcus suis; assay: Antibacterial activity against Streptococcus suis BB1017 isolate after 24 hrs
Summary of the method: (§1)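 Broth microdilution MIC assay against S. suis collection strain or Spanish/South American swine clinical isolates, incubated at 37°C for 24 h; MIC reported in μg/ml.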

[2] = test system: Streptococcus suis; assay: Antibacterial activity against Streptococcus suis ATCC 43765 after 24 hrs; conditions: ATCC 43765, 24 h; summary of the method: as §1
[3] = test system: Streptococcus suis; assay: Antibacterial activity against Streptococcus suis BB1001 isolate after 24 hrs; summary of the method: as §1
[4] = test system: Streptococcus suis; assay: Antibacterial activity against Streptococcus suis BB1002 isolate after 24 hrs; summary of the method: as §1
[5] = test system: Streptococcus suis; assay: Antibacterial activity against Streptococcus suis BB1003 isolate after 24 hrs; summary of the method: as §1
[6] = test system: Streptococcus suis; assay: Antibacterial activity against Streptococcus suis BB1004 isolate after 24 hrs; summary of the method: as §1
[7] = test system: Streptococcus suis; assay: Antibacterial activity against Streptococcus suis BB1005 isolate after 24 hrs; summary of the method: as §1
[8] = test system: Streptococcus suis; assay: Antibacterial activity against Streptococcus suis BB1006 isolate after 24 hrs; summary of the method: as §1
[9] = test system: Streptococcus suis; assay: Antibacterial activity against Streptococcus suis BB1007 isolate after 24 hrs; summary of the method: as §1
[10] = test system: Streptococcus suis; assay: Antibacterial activity against Streptococcus suis BB1008 isolate after 24 hrs; summary of the method: as §1
[11] = test system: Streptococcus suis; assay: Antibacterial activity against Streptococcus suis BB1009 isolate after 24 hrs; summary of the method: as §1
[12] = test system: Streptococcus suis; assay: Antibacterial activity against Streptococcus suis BB1010 isolate after 24 hrs; summary of the method: as §1
[13] = test system: Streptococcus suis; assay: Antibacterial activity against Streptococcus suis BB1011 isolate after 24 hrs
[14] = test system: Streptococcus suis; assay: Antibacterial activity against Streptococcus suis BB1012 isolate after 24 hrs; summary of the method: as §1
[15] = test system: Streptococcus suis; assay: Antibacterial activity against Streptococcus suis BB1013 isolate after 24 hrs; summary of the method: as §1
[16] = test system: Streptococcus suis; assay: Antibacterial activity against Streptococcus suis BB1014 isolate after 24 hrs; summary of the method: as §1
[17] = test system: Streptococcus suis; assay: Antibacterial activity against Streptococcus suis BB1015 isolate after 24 hrs; summary of the method: as §1
[18] = test system: Streptococcus suis; assay: Antibacterial activity against Streptococcus suis BB1016 isolate after 24 hrs; summary of the method: as §1
[19] = test system: Streptococcus suis; assay: Antibacterial activity against Streptococcus suis ATCC 43765 in presence of 10 ug/ml reserpine after 24 hrs; conditions: ATCC 43765, 24 h; summary of the method: as §1
[20] = test system: Streptococcus suis; assay: Antibacterial activity against Streptococcus suis BB1001 isolate in presence of 10 ug/ml reserpine after 24 hrs; summary of the method: as §1
[21] = test system: Streptococcus suis; assay: Antibacterial activity against Streptococcus suis BB1002 isolate in presence of 10 ug/ml reserpine after 24 hrs; summary of the method: as §1
[22] = test system: Streptococcus suis; assay: Antibacterial activity against Streptococcus suis BB1003 isolate in presence of 10 ug/ml reserpine after 24 hrs; summary of the method: as §1
[23] = test system: Streptococcus suis; assay: Antibacterial activity against Streptococcus suis BB1004 isolate in presence of 10 ug/ml reserpine after 24 hrs; summary of the method: as §1
[24] = test system: Streptococcus suis; assay: Antibacterial activity against Streptococcus suis BB1005 isolate in presence of 10 ug/ml reserpine after 24 hrs; summary of the method: as §1
[25] = test system: Streptococcus suis; assay: Antibacterial activity against Streptococcus suis BB1006 isolate in presence of 10 ug/ml reserpine after 24 hrs; summary of the method: as §1
[26] = test system: Streptococcus suis; assay: Antibacterial activity against Streptococcus suis BB1007 isolate in presence of 10 ug/ml reserpine after 24 hrs; summary of the method: as §1
[27] = test system: Streptococcus suis; assay: Antibacterial activity against Streptococcus suis BB1008 isolate in presence of 10 ug/ml reserpine after 24 hrs; summary of the method: as §1
[28] = test system: Streptococcus suis; assay: Antibacterial activity against Streptococcus suis BB1009 isolate in presence of 10 ug/ml reserpine after 24 hrs
Summary of the method: (§2)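 Clinical swine S. suis isolates; MIC by microdilution, 37°C for 24 h, ciprofloxacin tested with reserpine added; MIC reported in μg/ml.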

[29] = test system: Streptococcus suis; assay: Antibacterial activity against Streptococcus suis BB1010 isolate in presence of 10 ug/ml reserpine after 24 hrs; summary of the method: as §2
[30] = test system: Streptococcus suis; assay: Antibacterial activity against Streptococcus suis BB1011 isolate in presence of 10 ug/ml reserpine after 24 hrs; summary of the method: as §2
[31] = test system: Streptococcus suis; assay: Antibacterial activity against Streptococcus suis BB1012 isolate in presence of 10 ug/ml reserpine after 24 hrs; summary of the method: as §2
[32] = test system: Streptococcus suis; assay: Antibacterial activity against Streptococcus suis BB1013 isolate in presence of 10 ug/ml reserpine after 24 hrs; summary of the method: as §2
[33] = test system: Streptococcus suis; assay: Antibacterial activity against Streptococcus suis BB1014 isolate in presence of 10 ug/ml reserpine after 24 hrs; summary of the method: as §2
[34] = test system: Streptococcus suis; assay: Antibacterial activity against Streptococcus suis BB1015 isolate in presence of 10 ug/ml reserpine after 24 hrs; summary of the method: as §2
[35] = test system: Streptococcus suis; assay: Antibacterial activity against Streptococcus suis BB1016 isolate in presence of 10 ug/ml reserpine after 24 hrs; summary of the method: as §2
[36] = test system: Streptococcus suis; assay: Antibacterial activity against Streptococcus suis BB1017 isolate in presence of 10 ug/ml reserpine after 24 hrs; summary of the method: as §2

Row | SMILES | MIC [1] [µg/mL] | MIC [2] [µg/mL] | MIC [3] [µg/mL] | MIC [4] [µg/mL] | MIC [5] [µg/mL] | MIC [6] [µg/mL] | MIC [7] [µg/mL] | MIC [8] [µg/mL] | MIC [9] [µg/mL] | MIC [10] [µg/mL] | MIC [11] [µg/mL] | MIC [12] [µg/mL] | MIC [13] [µg/mL] | MIC [14] [µg/mL] | MIC [15] [µg/mL] | MIC [16] [µg/mL] | MIC [17] [µg/mL] | MIC [18] [µg/mL] | other results
1 | CCN1CCN(c2cc3c(cc2F)c(=O)c(C(=O)O)cn3C2CC2)CC1 [ENROFLOXACIN] | 16 (≈ 44.5 µM) | 0.5 (≈ 1.39 µM) | 0.5 (≈ 1.39 µM) | 0.5 (≈ 1.39 µM) | 0.5 (≈ 1.39 µM) | 0.5 (≈ 1.39 µM) | 0.25 (≈ 0.696 µM) | 1 (≈ 2.78 µM) | 4 (≈ 11.1 µM) | 32 (≈ 89 µM) | 16 (≈ 44.5 µM) | 32 (≈ 89 µM) | 16 (≈ 44.5 µM) | 8 (≈ 22.3 µM) | 8 (≈ 22.3 µM) | 16 (≈ 44.5 µM) | 16 (≈ 44.5 µM) | 8 (≈ 22.3 µM) | –
2 | C[C@H]1COc2c(N3CCN(C)CC3)c(F)cc3c(=O)c(C(=O)O)cn1c23.C[C@H]1COc2c(N3CCN(C)CC3)c(F)cc3c(=O)c(C(=O)O)cn1c23.O [LEVOFLOXACIN] | 64 | 1 | 1 | 1 | 0.5 | 1 | 0.5 | 1 | 2 | 16 | 16 | 32 | 16 | 16 | 16 | 32 | 16 | 32 | –
3 | CCn1cc(C(=O)O)c(=O)c2cc(F)c(N3CCNCC3)cc21 [NORFLOXACIN] | > 64 | 4 (≈ 12.5 µM) | 2 (≈ 6.26 µM) | 2 (≈ 6.26 µM) | 4 (≈ 12.5 µM) | 2 (≈ 6.26 µM) | 4 (≈ 12.5 µM) | 32 (≈ 100 µM) | 16 (≈ 50.1 µM) | > 64 | 32 (≈ 100 µM) | > 64 | 32 (≈ 100 µM) | > 64 | > 64 | > 64 | > 64 | > 64 | –
4 | O=C(O)c1cn(C2CC2)c2cc(N3CCNCC3)c(F)cc2c1=O [CIPROFLOXACIN] | 64 (≈ 193 µM) | 0.5 (≈ 1.51 µM) | 0.5 (≈ 1.51 µM) | 0.5 (≈ 1.51 µM) | 0.5 (≈ 1.51 µM) | 0.5 (≈ 1.51 µM) | 0.5 (≈ 1.51 µM) | 2 (≈ 6.04 µM) | – | 64 (≈ 193 µM) | 32 (≈ 96.6 µM) | 32 (≈ 96.6 µM) | 16 (≈ 48.3 µM) | 32 (≈ 96.6 µM) | 64 (≈ 193 µM) | 64 (≈ 193 µM) | 32 (≈ 96.6 µM) | 32 (≈ 96.6 µM) | MIC [19]: 0.5 µg/mL; MIC [20]: 0.5 µg/mL; MIC [21]: 0.5 µg/mL; MIC [22]: 0.5 µg/mL; MIC [23]: 0.5 µg/mL; MIC [24]: 0.5 µg/mL; MIC [25]: 1 µg/mL; MIC [26]: 4 µg/mL; MIC [27]: 32 µg/mL; MIC [28]: 16 µg/mL; MIC [29]: 16 µg/mL; MIC [30]: 16 µg/mL; MIC [31]: 16 µg/mL; MIC [32]: 16 µg/mL; MIC [33]: 16 µg/mL; MIC [34]: 16 µg/mL; MIC [35]: 16 µg/mL; MIC [36]: 16 µg/mL
5 | CCn1cc(C(=O)O)c(=O)c2ccc(C)nc21 [NALIDIXIC ACID] | > 64 | > 64 | > 64 | > 64 | > 64 | > 64 | > 64 | > 64 | > 64 | > 64 | > 64 | > 64 | > 64 | > 64 | > 64 | > 64 | > 64 | > 64 | –
